The target of one assay is Rhodesain (Trypanosoma brucei rhodesiense, UniProt Q95PM0). In words: Inhibition of Trypanosoma brucei rhodesiense rhodesain after 10 to 15 mins. An outline of the steps:
(§1)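 Recombinant enzymes, FP-2 expressed in E. coli. Run in 50 mM sodium acetate pH 5.5 with 10 mM DTT. Substrate Cbz-Phe-Arg-AMC at 40 µM for FP-2 and 10 µM for rhodesain. Fluorescence (ex 365/em 460) followed continuously for 10–15 min at room temperature. Kiapp taken from Dixon plots and corrected to Ki using Km 21.5 µM (FP-2) or 0.9 µM (rhodesain). Each assay run twice.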

In another assay the target is T1, Falcipain 2 (Plasmodium falciparum, UniProt Q9N6S8).
T1 sequence (Q9N6S8 whole entry): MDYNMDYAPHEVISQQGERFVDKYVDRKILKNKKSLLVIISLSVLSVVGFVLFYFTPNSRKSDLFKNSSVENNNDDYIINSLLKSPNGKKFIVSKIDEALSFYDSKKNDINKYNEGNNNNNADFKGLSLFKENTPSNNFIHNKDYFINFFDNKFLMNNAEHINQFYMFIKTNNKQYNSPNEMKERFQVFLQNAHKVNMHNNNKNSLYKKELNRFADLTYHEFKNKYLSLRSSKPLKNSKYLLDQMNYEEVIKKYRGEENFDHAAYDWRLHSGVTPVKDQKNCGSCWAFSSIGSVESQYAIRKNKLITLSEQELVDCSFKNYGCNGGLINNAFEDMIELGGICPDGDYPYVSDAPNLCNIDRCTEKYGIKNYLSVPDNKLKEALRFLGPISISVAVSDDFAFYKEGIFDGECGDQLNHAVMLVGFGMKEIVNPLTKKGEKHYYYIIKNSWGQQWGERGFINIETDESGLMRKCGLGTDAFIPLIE
The assay can be described thus: Inhibition of Plasmodium falciparum falcipain-2 after 10 to 15 min. An outline of the steps: as §1

The test system of another assay is Plasmodium falciparum. In words: Antiplasmodial activity against Plasmodium falciparum FCBR infected in human RBC. Type of assay: functional, organism-based. To be noted: FCBR/Columbia.
For assay [1], the target named is T2, Falcipain 2 (Plasmodium falciparum) (UniProt Q9N6S8).
T2 sequence (whole entry): T1 sequence (Q9N6S8 whole entry)
The assay can be described thus: Inhibition of Plasmodium falciparum falcipain-2 at 30 uM after 10 to 15 min. An outline of the steps:
(§2)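 Single-concentration screen with Cbz-Phe-Arg-AMC at 40 µM (FP-2) or 10 µM (rhodesain). Hydrolysis product release read continuously over 10 min. DMSO served as negative control and E-64 as positive control. Inhibition expressed as percent versus DMSO.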

The test system of assay [2] is Trypanosoma brucei brucei. In words: Antitrypanosomal activity against Trypanosoma brucei brucei TC 221 after 48 hrs by alamar blue assay. To be noted: TC 221, 48 h.
Assay [3] addresses Rhodesain (Trypanosoma brucei rhodesiense) (UniProt Q95PM0). The assay can be described thus: Inhibition of Trypanosoma brucei rhodesiense rhodesain at 100 uM after 10 to 15 mins. A digest of the protocol: as §2

Molecules are shown by their SMILES.

Rhodesain, sequence (Q95PM0 whole entry): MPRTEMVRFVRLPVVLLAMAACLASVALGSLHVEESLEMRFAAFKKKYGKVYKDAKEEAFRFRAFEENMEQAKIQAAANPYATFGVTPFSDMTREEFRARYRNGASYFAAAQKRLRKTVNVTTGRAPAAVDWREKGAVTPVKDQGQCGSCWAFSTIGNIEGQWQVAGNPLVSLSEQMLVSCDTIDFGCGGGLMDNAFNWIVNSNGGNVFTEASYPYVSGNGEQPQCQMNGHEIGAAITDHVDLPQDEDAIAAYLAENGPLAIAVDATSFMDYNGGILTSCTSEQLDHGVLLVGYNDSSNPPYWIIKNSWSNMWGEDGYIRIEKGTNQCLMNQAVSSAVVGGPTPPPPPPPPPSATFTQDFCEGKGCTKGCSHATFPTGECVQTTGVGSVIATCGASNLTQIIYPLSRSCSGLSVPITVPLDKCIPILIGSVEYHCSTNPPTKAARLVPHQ
Rhodesain (Trypanosoma brucei rhodesiense), sequence (Q95PM0 1-450): as the sequence (Q95PM0 whole entry) above

Consider `O=C(CN1C(=O)[C@@H](COC(=O)Nc2ccc(Cl)cc2C(F)(F)F)N=C(c2ccccc2)c2ccccc21)N[C@H]1CC(=O)O[C@@H]1OCc1ccccc1`, for which the values for the Ki at Rhodesain and on Falcipain 2 were 0.8 µM and 8.9 µM, respectively. Further, half-maximal inhibition in the assay with Plasmodium falciparum (IC50) required 49.5 µM. The inhibition – broadly, the relative decrease from the control value, in per cent – in assay [1] is > 50%.
As for `CC(C)(C)S[C@@H]1OC(=O)C[C@@H]1NC(=O)CN1C(=O)[C@@H](COC(=O)Nc2ccc(Cl)cc2C(F)(F)F)N=C(c2ccccc2)c2ccccc21`, the inhibition in assay [1] was < 30%.
Regarding `CC(C)(C)S[C@H]1OC(=O)C[C@@H]1NC(=O)CN1C(=O)[C@@H](COC(=O)Nc2ccc(Cl)cc2C(F)(F)F)N=C(c2ccccc2)c2ccccc21`, the inhibitory constant (Ki) (in general, the dissociation constant of the complex between target and ligand, obtained from inhibition or displacement) at Rhodesain is 0.7 µM; at Falcipain 2 it was 8.2 µM. Also, the IC50 (usually the concentration that inhibits the measured activity by half) stood at 14.2 µM in assay [2] and 28.5 µM with Plasmodium falciparum. Moreover, in assay [1], the inhibition was > 50%.
As to `O=C(CN1C(=O)[C@@H](COC(=O)Nc2ccc(Cl)cc2C(F)(F)F)N=C(c2ccccc2)c2ccccc21)N[C@H]1CC(=O)O[C@H]1OCc1ccccc1`, the inhibition in assay [1] is < 30%.
With `CC(C)C[C@H](NC(=O)[C@H]1O[C@@H]1C(=O)O)C(=O)NCCCCN=C(N)N` [E-64], the affinity on Falcipain 2 corresponds to a Ki of 40.3 µM. The IC50 in the assay on Plasmodium falciparum amounted to 9.3 µM.
In the case of `NCCCC(N)(C(=O)O)C(F)F` (configuration not stated) [EFLORNITHINE], the IC50 in assay [2] stood at 22.9 µM.
Molecule `O=C(CN1C(=O)[C@@H](COC(=O)Nc2ccc(Cl)cc2C(F)(F)F)N=C(c2ccccc2)c2ccccc21)N[C@H]1CC(=O)OC1O` (some centres not stated) showed an inhibitory constant (Ki) at Falcipain 2 of 4 µM. The half-inhibitory concentration (IC50) in the assay with Plasmodium falciparum was > 100 µM. Further, the inhibition in assay [3] worked out at 30%.

Values taken from ChEMBL document CHEMBL1177889, “Synthesis of novel peptidomimetics as inhibitors of protozoan cysteine proteases falcipain-2 and rhodesain” (Eur J Med Chem, 2010).
